Reference: ChEMBL document CHEMBL1135831, “Expansion of structure-activity studies of piperidine analogues of 1-[2-(diphenylmethoxy)ethyl]-4-(3-phenylpropyl)piperazine (GBR 12935) compounds by altering substitutions in the N-benzyl moiety and behavioral pharmacology of selected molecules” (J Med Chem, 2002)
pIC50: −log10 of the molar value.

How the values were obtained:
Rattus norvegicus [1] = species: Rattus norvegicus; test: Inhibition of [3H]- DA (Dopamine) uptake in rat striatal synaptosomes; type: functional; settings: Brain
[2] = target: Norepinephrine transporter (Rattus norvegicus, UniProt Q9WTR4); test: Inhibition of [3H]- […] binding to Norepinephrine transporter
[3] = target: Monoamine transporters; Norepininephrine & dopamine (Rattus norvegicus) (UniProt P23977+Q9WTR4); test: Selectivity ratio against dopamine and norepinephrine transporter binding; type: protein assay
Procedure, shortened: (§1)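 Ratio of radioligand binding values: SERT ([³H]citalopram) or NET ([³H]nisoxetine) over DAT ([³H]WIN 35,428). Binding 0–4 °C, 2 h (DAT, SERT) or 3 h (NET), final Na⁺ 30 mM (DAT, SERT) or 225 mM (NET); each value from three independent experiments in triplicate.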

[4] = Selectivity ratio 3[H]DA uptake /DAT binding
[5] = target: Monoamine transporters; serotonin & dopamine (Rattus norvegicus) (UniProt P31652+P23977); test: Relative binding to serotonin and dopamine transporters; type: protein assay; procedure, shortened: as §1
[6] = target: Sodium-dependent dopamine transporter (Rattus norvegicus, UniProt P23977); test: Inhibition of 3[H] WIN-35 428 binding to Dopamine transporter (DAT)
[7] = target: Sodium-dependent serotonin transporter (Rattus norvegicus, UniProt P31652); test: Inhibition of [3H]- citalopram binding to Serotonin transporter
Rattus norvegicus [8] = species: Rattus norvegicus; test: Concentration causing 50% Inhibition of [3H]- DA (Dopamine) uptake in rat striatal synaptosomes; type: functional; settings: Brain

Sequence of Norepinephrine transporter (Q9WTR4 whole entry): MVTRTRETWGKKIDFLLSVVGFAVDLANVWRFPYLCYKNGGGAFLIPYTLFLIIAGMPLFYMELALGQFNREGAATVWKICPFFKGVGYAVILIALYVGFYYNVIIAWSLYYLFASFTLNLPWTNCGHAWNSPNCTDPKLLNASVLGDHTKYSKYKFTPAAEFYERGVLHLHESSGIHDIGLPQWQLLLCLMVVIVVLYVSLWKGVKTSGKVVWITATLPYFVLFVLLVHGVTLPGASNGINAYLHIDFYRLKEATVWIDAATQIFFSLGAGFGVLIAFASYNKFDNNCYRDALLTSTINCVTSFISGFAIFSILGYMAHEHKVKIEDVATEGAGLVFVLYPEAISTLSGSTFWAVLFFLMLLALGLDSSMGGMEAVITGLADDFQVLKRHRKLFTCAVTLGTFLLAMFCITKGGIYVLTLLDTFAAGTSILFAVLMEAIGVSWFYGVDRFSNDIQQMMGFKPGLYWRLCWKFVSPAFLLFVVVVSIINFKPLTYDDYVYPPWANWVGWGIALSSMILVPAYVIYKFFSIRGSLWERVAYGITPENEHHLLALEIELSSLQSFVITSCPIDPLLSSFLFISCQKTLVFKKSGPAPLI
Sequence of Sodium-dependent serotonin transporter (P31652 whole entry): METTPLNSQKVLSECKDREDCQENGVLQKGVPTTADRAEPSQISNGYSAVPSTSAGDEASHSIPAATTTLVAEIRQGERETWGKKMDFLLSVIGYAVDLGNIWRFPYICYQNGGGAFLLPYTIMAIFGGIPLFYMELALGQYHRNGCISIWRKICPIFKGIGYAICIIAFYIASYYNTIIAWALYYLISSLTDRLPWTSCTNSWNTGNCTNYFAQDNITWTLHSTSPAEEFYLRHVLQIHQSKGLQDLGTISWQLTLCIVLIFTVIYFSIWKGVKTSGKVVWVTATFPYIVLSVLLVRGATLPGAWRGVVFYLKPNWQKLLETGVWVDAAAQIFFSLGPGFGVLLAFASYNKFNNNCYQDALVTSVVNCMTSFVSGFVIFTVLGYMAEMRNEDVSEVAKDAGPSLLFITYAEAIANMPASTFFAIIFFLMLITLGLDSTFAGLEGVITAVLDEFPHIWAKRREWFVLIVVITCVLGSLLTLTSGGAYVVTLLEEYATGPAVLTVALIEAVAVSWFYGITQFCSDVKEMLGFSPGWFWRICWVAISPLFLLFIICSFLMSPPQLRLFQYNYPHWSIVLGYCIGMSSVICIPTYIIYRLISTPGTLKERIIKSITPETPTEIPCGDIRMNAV
Sequence of Monoamine transporters; serotonin & dopamine (Rattus norvegicus) (P23977 whole entry, looked up): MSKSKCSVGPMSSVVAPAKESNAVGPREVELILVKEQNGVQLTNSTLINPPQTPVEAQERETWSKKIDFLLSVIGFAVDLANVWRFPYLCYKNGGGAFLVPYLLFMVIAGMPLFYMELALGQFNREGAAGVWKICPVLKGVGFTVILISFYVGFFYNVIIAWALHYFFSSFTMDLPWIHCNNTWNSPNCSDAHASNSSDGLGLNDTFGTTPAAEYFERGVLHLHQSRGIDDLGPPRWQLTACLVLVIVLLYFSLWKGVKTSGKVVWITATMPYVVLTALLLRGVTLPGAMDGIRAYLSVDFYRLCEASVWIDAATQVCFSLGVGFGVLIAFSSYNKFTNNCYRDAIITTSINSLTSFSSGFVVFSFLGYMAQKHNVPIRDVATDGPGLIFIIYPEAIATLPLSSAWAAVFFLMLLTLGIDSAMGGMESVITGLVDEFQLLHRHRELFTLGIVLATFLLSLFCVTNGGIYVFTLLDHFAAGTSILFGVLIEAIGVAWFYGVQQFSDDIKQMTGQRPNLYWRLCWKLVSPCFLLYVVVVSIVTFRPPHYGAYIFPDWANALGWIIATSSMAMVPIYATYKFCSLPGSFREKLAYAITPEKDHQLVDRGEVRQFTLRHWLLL
Sequence of Monoamine transporters; serotonin & dopamine (Rattus norvegicus) (P31652 whole entry, looked up): as the sequence (P31652 whole entry) above
Sequence of Sodium-dependent dopamine transporter (P23977 whole entry): as the sequence (P23977 whole entry, looked up) above

Row | SMILES | pIC50 (Rattus norvegicus [1]) | pIC50 [2] | Ratio [3] | Ratio [4] | Ratio [5] | pIC50 [6] | pIC50 [7] | pIC50 (Rattus norvegicus [8])
1 | Oc1cccc(CN2CCC(CCOC(c3ccccc3)c3ccccc3)CC2)c1 | 7.98 | 6.17 | 47 | 0.72 | 69 |  |  | 
2 | CC#Cc1ccc(CN2CCC(CCOC(c3ccccc3)c3ccccc3)CC2)cc1 |  | 5.93 | 18 |  | 37 | 7.19 | 5.62 | 
3 | C=C(C)c1ccc(CN2CCC(CCOC(c3ccccc3)c3ccccc3)CC2)cc1 |  | 6.08 | 72 | 0.26 | 88 | 7.94 | 5.99 | 8.51
4 | Ic1ccc(CN2CCC(CCOC(c3ccccc3)c3ccccc3)CC2)cc1 |  | 5.94 | 1200 | 2.1 | 3040 |  |  | 8.70
5 | Oc1ccc(CN2CCC(CCOC(c3ccccc3)c3ccccc3)CC2)cc1 |  | 5.48 | 14 |  | 18 | 6.62 | 5.36 | 
6 | COC(=O)c1ccc(CN2CCC(CCOC(c3ccccc3)c3ccccc3)CC2)cc1 |  |  |  | 0.23 | 110 | 8.08 | 6.03 | 8.71
7 | C#Cc1ccc(CN2CCC(CCOC(c3ccccc3)c3ccccc3)CC2)cc1 |  | 6.12 | 180 | 1.2 | 250 | 8.39 | 5.98 | 8.32
8 | COc1cccc(CN2CCC(CCOC(c3ccccc3)c3ccccc3)CC2)c1 | 8.18 | 6.33 | 24 | 0.34 | 55 |  | 5.97 | 
9 | C=Cc1ccc(CN2CCC(CCOC(c3ccccc3)c3ccccc3)CC2)cc1 |  | 6.15 | 240 | 0.36 | 500 | 8.53 | 5.83 | 8.97
